# Results from different studies.
# Target: cGMP-dependent protein kinase 1 (PRKG1, Homo sapiens, UniProt Q13976)
# One construct used (Q13976 1-671): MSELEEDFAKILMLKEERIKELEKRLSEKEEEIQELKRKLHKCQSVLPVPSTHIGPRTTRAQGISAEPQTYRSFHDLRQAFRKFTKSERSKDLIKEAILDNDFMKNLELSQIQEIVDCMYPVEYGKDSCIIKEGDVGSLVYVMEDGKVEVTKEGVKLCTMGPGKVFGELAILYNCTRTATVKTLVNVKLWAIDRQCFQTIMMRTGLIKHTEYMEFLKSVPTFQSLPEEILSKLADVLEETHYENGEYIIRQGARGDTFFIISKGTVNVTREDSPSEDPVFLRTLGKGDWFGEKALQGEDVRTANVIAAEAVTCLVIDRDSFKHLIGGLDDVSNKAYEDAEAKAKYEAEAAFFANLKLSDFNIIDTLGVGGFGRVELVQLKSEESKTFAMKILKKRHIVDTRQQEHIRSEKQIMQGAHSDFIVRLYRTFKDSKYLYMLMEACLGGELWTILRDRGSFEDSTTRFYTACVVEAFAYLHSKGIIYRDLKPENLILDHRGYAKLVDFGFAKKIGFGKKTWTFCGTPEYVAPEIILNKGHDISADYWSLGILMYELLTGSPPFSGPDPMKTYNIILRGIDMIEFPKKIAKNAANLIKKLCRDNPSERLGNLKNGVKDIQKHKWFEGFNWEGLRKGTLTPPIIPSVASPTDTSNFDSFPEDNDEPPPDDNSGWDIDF
Structure (SMILES),assay,conditions,quantity,result
O=C(Nc1cccnn1)N1CCC(=Cc2cccc(Oc3ccc(C(F)(F)F)cn3)c2)CC1,"cell-free assay, competition with immobilised ligand",1 µM,remaining binding,100%
COc1cc2ncnc(Nc3ccc(Oc4ccccc4)c(C)c3C)c2cc1OC,"enzyme activity, inhibitor",1 µM,inhibition,4%
Cc1nc(C2CCN(C(=O)c3ccc(OC(F)(F)F)cc3N)CC2)c2ncc(N3CCN(C)CC3)cc2n1,"cell-free assay, competition with immobilised ligand",1 µM,remaining binding,100%
COc1cc(Cl)c(C(=O)N[C@@H](CN[C@H]2CC[C@@H](N)CC2)Cc2ccc(C#N)cc2)cc1-c1ccc(CN[C@H](C)c2ccc(C)cc2)o1,"enzyme activity, inhibitor",1 µM,remaining activity,91%
Cc1ccc(C(=O)Nc2ccc(CN3CCN(C)CC3)c(C(F)(F)F)c2)cc1C#Cc1cnc2cccnn12,"enzyme activity, inhibitor",23.5 nM,remaining activity,72%
Cc1ccc(NC(=O)c2ccc(C)c(C(F)(F)F)c2)cc1C#Cc1nn(C2CCC(O)CC2)c2ncnc(N)c12 (stereo not shown),cell-free assay,10 µM,remaining signal,118%
CCN(CC)c1ccc(C2=NNC(=O)CC2C)cc1[N+](=O)[O-] (stereo not shown),"enzyme activity, inhibitor",10 µM,remaining activity,83%
CN1CC(Oc2cnc(C#N)cc2-c2ccn3nc(NC(=O)C4CC4)cc3c2)C1,"enzyme activity, inhibitor",1 µM,inhibition,2%
CC(C)(C)c1nc2c(s1)c1nc(N)ncc1c1ccc(NS(=O)(=O)c3c(F)cccc3F)c(F)c12,"enzyme activity, inhibitor, radiometric",1 µM,remaining activity,99%
CNC(=O)Nc1ccc2c(c1)CC[C@@]21OC(=O)N(CC(=O)N(Cc2ccc(F)cc2)[C@@H](C)C(F)(F)F)C1=O,"cell-free assay, competition with immobilised ligand",1 µM,remaining binding,100%
Cn1cnc(Br)c1C1=CN(c2ncnc3[nH]cnc23)CCS1,"enzyme activity, inhibitor, radiometric",2 µM,inhibition,97.4%
NS(=O)(=O)c1cc(NC(=O)Cc2ccccc2)ccc1Oc1cccc(Cl)c1,"cell-free assay, competition with immobilised ligand",1 µM,remaining binding,100%
CCCOc1ccc(OC)c(F)c1C(=O)c1ccc(C(=O)N[C@@H]2CNC[C@H]2NC(=O)c2ccc3[nH]ncc3c2)cc1,"enzyme activity, inhibitor",0.1 µM,remaining activity,15%
CNC(=O)c1cc(Oc2ccc(NC(=O)Nc3ccc(Cl)c(C(F)(F)F)c3)cc2)ccn1,"enzyme activity, inhibitor",0.3 µM,inhibition,-10%
CS(=O)(=O)N1CCCC(NC(=O)[C@H](CCC2CCCCC2)NC(=O)c2ccc(CNC(=O)c3cnc4ccccn34)cc2)C1 (stereo partly shown),"cell-free assay, competition with immobilised ligand",0.1 µM,remaining binding,100%
Cc1cc(NC(=O)c2cccc3cc(-c4cccc5[nH]nc(N)c45)ccc23)ccc1F,"enzyme activity, inhibitor",0.1 µM,activity vs control,122%
